By MIC is commonly meant the lowest concentration found to suppress growth.

The source of these data is article PMC10403215 (Science Advances, 2023).

In test [1] the test system is stationary phase S. aureus Newman cells. The test can be described thus: Stationary-phase persister cell killing. Type of test: cell-based, Staphylococcus aureus. Conditions: 100× or 10× MIC.
Test [2] concerns S. aureus MRSA strain USA300. The test can be described thus: Murine epicutaneous infection model. Format: in vivo, BALB/c mice.
For test [3], the system named is S. aureus Newman. The test can be described thus: MIC, broth microdilution. Format: cell-based. The following applies: Staphylococcus aureus. A general note: Dilution methods test growth across graded concentrations, often in twofold steps.
The subject of test [4] is S. aureus RN4220 overexpressing putative target genes. The test can be described thus: MIC against strains overexpressing putative target proteins. Type of test: cell-based, Staphylococcus aureus. Conditions: fig. S4A.
Test [5] concerns S. aureus Newman. Type of test: cell-based, Staphylococcus aureus. The following applies: 40 mM, fig. S4C.
Test [6] relates to S. aureus Newman. The test can be described thus: Time-killing assay, exponential culture. Type of test: cell-based, Staphylococcus aureus. Conditions: control experiment. Summed up: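 Newman grown in LB at 37°C with shaking to OD600 0.4–0.6, then diluted to 1 × 10⁶ CFU/ml in LB containing various concentrations of test compound, with vancomycin as comparator. Incubated at 37°C with shaking. Serial dilutions plated on LB agar at set time points for CFU/ml. Duplicate, three independent experiments.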

For test [7], the system named is MRSA USA300 preformed biofilm. The test can be described thus: Preformed biofilm eradication, crystal violet. Type of test: cell-based, Staphylococcus aureus. The following applies: control. Summed up:
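Eradication of preformed USA300 biofilms by test compound was quantified by crystal violet staining after washing. Three independent experiments, triplicate runs per concentration.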

In test [8] the test system is S. aureus MRSA strain USA300. The test can be described thus: MIC, broth microdilution. Format: cell-based. The following applies: Staphylococcus aureus. Put shortly: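 CLSI M07-A10 broth microdilution with twofold serial dilutions of test compound in MH broth. Inoculum was cells grown in MH broth at 37°C with shaking to OD600 0.4–0.6, diluted to ~1 × 10⁵ CFU/ml final. Run in duplicate, three independent experiments.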

Another test relates to S. aureus USA300. The test can be described thus: Transmission electron microscopy of cell structure. Format: cell-based, Staphylococcus aureus. The following applies: 0.5× MIC, cell lysis within 4 hours.

SMILES strings stand for the structures. Converted amounts (≈) assume the structure as drawn.

Turning to `O=C(O)c1cn(C2CC2)c2cc(N3CCNCC3)c(F)cc2c1=O` [Cipro, ciprofloxacin], the tolerance of persisters entry in [1] was “high level of tolerance”.

Regarding `COc1cccc(OC)c1C(=O)N[C@@H]1C(=O)N2[C@@H]1SC(C)(C)[C@@H]2C(=O)O` [Met, methicillin], the “killing effect compared to the vehicle control” value in test [2] (3 mg kg^−1) is reported as “no significant killing effect”.

In the test with S. aureus Newman [3], `CC1(C)S[C@@H]2[C@H](NC(=O)Cc3ccccc3)C(=O)N2[C@H]1C(=O)O` [Pen, penicillin G] registered an MIC of 0.125 mg/L (≈ 0.374 µM). The tolerance of persisters entry in test [1] was “high level of tolerance”. For the same compound, the “effect of overexpression of each protein on sensitivity” value in [4] is “no effect”. In addition, the “effect of sole addition of lysine or UDP-GlcNAc on susceptibility” value in the test on S. aureus Newman [5] is given as “did not affect”.

`CN[C@H](CC(C)C)C(=O)N[C@H]1C(=O)N[C@@H](CC(N)=O)C(=O)N[C@H]2C(=O)N[C@H]3C(=O)N[C@H](C(=O)N[C@H](C(=O)O)c4cc(O)cc(O)c4-c4cc3ccc4O)[C@H](O)c3ccc(c(Cl)c3)Oc3cc2cc(c3O[C@@H]2O[C@H](CO)[C@@H](O)[C@H](O)[C@H]2O[C@H]2C[C@](C)(N)[C@H](O)[C@H](C)O2)Oc2ccc(cc2Cl)[C@H]1O` [Van, vancomycin]: in the test with S. aureus Newman [6], the “killing speed compared with ChryA” value was “much slower killing”. For the same compound, the antibiofilm ability result in [7] was “no antibiofilm ability”.

For the compound `C[C@@H]1O[C@@H]1P(=O)(O)O` [fosfomycin], the MIC in [8] stood at 4 mg/L (≈ 29 µM). The “cell wall integrity (TEM)” value in the test with S. aureus USA300 is recorded as “severely impaired”.

Consider `CC(=O)O[C@H]1C[C@@]2(C)[C@@H](C[C@@H](O)[C@H]3[C@@]4(C)CC[C@@H](O)[C@@H](C)[C@@H]4CC[C@@]32C)/C1=C(\CCC=C(C)C)C(=O)O` [fusidic acid], for which the MIC in test [8] turned out to be 0.031 mg/L (≈ 0.06 µM). Besides, the “effectiveness, ChryA versus fusidic acid” value in test [2] (bacterial colonization of wounds on Day 16, fig. S3) is recorded as “less effectiveness compared to the low dose of ChryA”.
